16 compounds from ChEMBL document CHEMBL4219240, “Syntheses and structure-activity relationships on antibacterial and anti-ulcerative colitis properties of quaternary 13-substituted palmatines and 8-oxo-13-substituted dihydropalmatines” (Bioorg Med Chem, 2018) can be followed below.

≈ marks a conversion by molar mass, not a printed value.

One data set concerns Staphylococcus aureus. Put plainly: Antibacterial activity against clinical isolate of Staphylococcus aureus after 24 hrs by twofold microdilution broth method. Type of data set: functional. The procedure, abridged: (§1)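 Clinical isolates grown in Mueller-Hinton broth at 37 °C; inoculum diluted in MHB to 10^6 CFU. Compounds from 20,000 µg/ml DMSO stocks, twofold serial dilution across ten wells, with medium-only and organism-only controls. Incubated 24 h in ambient air. MIC taken as the lowest concentration with no visible growth by eye. Three replicates.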

The next data set has as its system Escherichia coli. Put plainly: Antibacterial activity against clinical isolate of Escherichia coli after 24 hrs by twofold microdilution broth method. It is filed as functional. An outline of the steps:
as §1

A further data set concerns Candida albicans. Put plainly: Antifungal activity against Candida albicans CMCC (F) 98001 after 24 hrs by twofold microdilution broth method. Type of data set: functional. Conditions: CMCC (F) 98001, 24 h. The procedure, abridged: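 Strain CMCC(F) 98001 grown in Sabouraud dextrose broth at 25 °C; inoculum diluted in SDB to 10^6 CFU. Compounds from 20,000 µg/ml DMSO stocks, twofold serial dilution across ten wells, with medium-only and organism-only controls. Incubated 24 h. MIC read by eye as the lowest concentration with no visible growth. Three replicates.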

Data set [1] is described as follows: Cytotoxicity against rat IEC-6 cells assessed as cell survival at 10 uM after 72 hrs by MTT assay relative to control. It is filed as cell-based. The settings on record: read-out: Survival. An outline of the steps:
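IEC-6 intestinal epithelial cells were exposed to each compound at a fixed 10 µM for 72 h alongside an untreated blank control. Viability was read by MTT reduction and expressed as survival rate (SR). Compounds with SR between 70% and 100% were classed as noncytotoxic or hypocytotoxic.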

`CCOC(=O)CCCCCCc1c2[n+](cc3c(OC)c(OC)ccc13)CCc1cc(OC)c(OC)cc1-2.[Cl-]`: the MIC is 15.6 µg/mL in the data set with Staphylococcus aureus, over 250 µg/mL against Escherichia coli and 125 µg/mL against Candida albicans. Besides, the viability at 72 h, 10 µM in data set [1] was 70 to 100%.

Regarding `CCOC(=O)CCCCCCCc1c2[n+](cc3c(OC)c(OC)ccc13)CCc1cc(OC)c(OC)cc1-2.[Cl-]`, the MIC with Staphylococcus aureus was 7.81 µg/mL; in the data set on Escherichia coli, 250 µg/mL; in the data set on Candida albicans, 62.5 µg/mL. Besides, the viability at 72 h, 10 µM in data set [1] lay in the range of 70 to 100%.

Turning to `COc1cc2c(cc1OC)-c1cc3ccc(OC)c(OC)c3c(=O)n1CC2`, the MIC against Staphylococcus aureus, against Escherichia coli and against Candida albicans was over 250 µg/mL throughout. Moreover, the viability at 72 h, 10 µM in data set [1] was 70 to 100%.

In the case of `CCOC(=O)CCCCc1c2[n+](cc3c(OC)c(OC)ccc13)CCc1cc(OC)c(OC)cc1-2.[Cl-]`, the MIC in the data set with Staphylococcus aureus is 125 µg/mL; against Escherichia coli it was over 250 µg/mL; against Candida albicans, over 250 µg/mL. Besides, in data set [1], the viability at 72 h, 10 µM fell in the range of 70 to 100%.

Regarding `COc1cc2c(cc1OC)-c1c(C=O)c3ccc(OC)c(O)c3c(=O)n1CC2`, the MIC in the data set with Staphylococcus aureus, against Escherichia coli and against Candida albicans was over 250 µg/mL each time. Besides, the viability at 72 h, 10 µM in data set [1] was in the range of 70 to 100%.

On to `COc1cc2c(cc1OC)-c1c(C(=O)O)c3ccc(OC)c(OC)c3c(=O)n1CC2`, for which the MIC in the data set on Staphylococcus aureus, with Escherichia coli and in the data set with Candida albicans was over 250 µg/mL in each case. The viability at 72 h, 10 µM in data set [1] lay in the range of 70 to 100%.

Consider `CCOC(=O)CCCc1c2[n+](cc3c(OC)c(OC)ccc13)CCc1cc(OC)c(OC)cc1-2.[Cl-]`, for which the MIC in the data set on Staphylococcus aureus is 125 µg/mL; against Escherichia coli, over 250 µg/mL; against Candida albicans it was over 250 µg/mL. Further, in data set [1], the viability at 72 h, 10 µM was in the range of 70 to 100%.

For the compound `CCCCNC(=O)c1c2n(c(=O)c3c(OC)c(OC)ccc13)CCc1cc(OC)c(OC)cc1-2`, the MIC against Staphylococcus aureus, in the data set with Escherichia coli and against Candida albicans was over 250 µg/mL throughout. Further, the viability at 72 h, 10 µM in data set [1] was in the range of 70 to 100%.

For `CCCCCCCNCc1c2n(c(=O)c3c(OC)c(OC)ccc13)CCc1cc(OC)c(OC)cc1-2`, the MIC against Staphylococcus aureus is 125 µg/mL (≈ 253 µM); in the data set on Escherichia coli it was over 250 µg/mL; against Candida albicans, over 250 µg/mL. Further, the viability at 72 h, 10 µM in data set [1] is 70 to 100%.

`CCCNCc1c2n(c(=O)c3c(OC)c(OC)ccc13)CCc1cc(OC)c(OC)cc1-2`: the MIC against Staphylococcus aureus, in the data set with Escherichia coli and in the data set on Candida albicans was over 250 µg/mL each time. Further, in data set [1], the viability at 72 h, 10 µM lay in the range of 70 to 100%.

As for `COc1cc2c(cc1OC)-c1cc3ccc(OC)c(OC)c3c[n+]1CC2.[Cl-]` [PALMATINE CHLORIDE], the minimal inhibitory concentration (MIC) was 250 µg/mL in the data set on Staphylococcus aureus, over 250 µg/mL in the data set on Escherichia coli and over 250 µg/mL with Candida albicans. Further, in data set [1], the viability at 72 h, 10 µM is 70 to 100%.

As to `C[C@H]1COc2c(N3CCN(C)CC3)c(F)cc3c(=O)c(C(=O)O)cn1c23.C[C@H]1COc2c(N3CCN(C)CC3)c(F)cc3c(=O)c(C(=O)O)cn1c23.O` [LEVOFLOXACIN], the figures for the MIC in the data set with Staphylococcus aureus, against Escherichia coli and in the data set with Candida albicans were under 1.95 µg/mL, under 1.95 µg/mL and over 250 µg/mL, respectively.

With `CCCCCNCc1c2n(c(=O)c3c(OC)c(OC)ccc13)CCc1cc(OC)c(OC)cc1-2`, the minimum inhibitory concentration (MIC) against Staphylococcus aureus, in the data set on Escherichia coli and against Candida albicans was over 250 µg/mL each time. The viability at 72 h, 10 µM in data set [1] was 70 to 100%.

For `CCOC(=O)c1c2[n+](cc3c(OC)c(OC)ccc13)CCc1cc(OC)c(OC)cc1-2.[Cl-]`, the MIC against Staphylococcus aureus, against Escherichia coli and in the data set with Candida albicans was over 250 µg/mL throughout. Besides, the viability at 72 h, 10 µM in data set [1] lay in the range of 70 to 100%.

Regarding `CCCCCCCCNCc1c2n(c(=O)c3c(OC)c(OC)ccc13)CCc1cc(OC)c(OC)cc1-2`, the minimum inhibitory concentration (MIC) with Staphylococcus aureus is 31.2 µg/mL (≈ 61.4 µM); in the data set on Escherichia coli, over 250 µg/mL; with Candida albicans, 250 µg/mL (≈ 491 µM). Further, the viability at 72 h, 10 µM in data set [1] was 70 to 100%.

`CCOC(=O)CCCCCc1c2[n+](cc3c(OC)c(OC)ccc13)CCc1cc(OC)c(OC)cc1-2.[Cl-]`: the results for the MIC against Staphylococcus aureus, with Escherichia coli and against Candida albicans were 62.5 µg/mL, over 250 µg/mL and over 250 µg/mL, respectively. Besides, the viability at 72 h, 10 µM in data set [1] was 70 to 100%.
